The text below walks through data of ChEMBL document CHEMBL1147759, “Substituted indanylacetic acids as PPAR-alpha-gamma activators” (Bioorg Med Chem Lett, 2006).

pEC50: −log10 of the molar value.

Data set [1] addresses T1, Peroxisome proliferator-activated receptor alpha (Homo sapiens, UniProt Q07869).
T1 sequence (Q07869 whole entry): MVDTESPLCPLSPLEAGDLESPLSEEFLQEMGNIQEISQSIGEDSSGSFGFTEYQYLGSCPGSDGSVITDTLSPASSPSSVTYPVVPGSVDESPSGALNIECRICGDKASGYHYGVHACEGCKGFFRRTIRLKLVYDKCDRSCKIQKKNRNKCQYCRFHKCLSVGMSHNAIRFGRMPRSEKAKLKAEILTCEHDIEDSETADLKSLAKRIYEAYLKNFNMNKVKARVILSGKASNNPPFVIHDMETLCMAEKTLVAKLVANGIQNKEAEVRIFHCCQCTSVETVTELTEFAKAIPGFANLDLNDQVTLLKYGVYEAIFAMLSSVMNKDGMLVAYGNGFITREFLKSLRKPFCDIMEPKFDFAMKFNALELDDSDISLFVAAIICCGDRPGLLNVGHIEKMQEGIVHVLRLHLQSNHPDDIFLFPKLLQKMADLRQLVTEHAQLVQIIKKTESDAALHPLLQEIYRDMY
As to the kind of experiment: Activity against PPAR alpha in human by FRET assay. In outline:
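Human PPAR-α ligand-binding domain (GST-tagged), incubated with compound, europium-labelled anti-GST antibody, biotinylated CREB-binding protein co-activator and streptavidin-APC. Time-resolved FRET read with excitation at 340 nm and emission at 615 and 640 nm. EC50 taken as the mean of at least three experiments.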

Data set [2] has as its target T2, Peroxisome proliferator-activated receptor gamma (Homo sapiens, UniProt P37231).
T2 sequence (P37231 whole entry): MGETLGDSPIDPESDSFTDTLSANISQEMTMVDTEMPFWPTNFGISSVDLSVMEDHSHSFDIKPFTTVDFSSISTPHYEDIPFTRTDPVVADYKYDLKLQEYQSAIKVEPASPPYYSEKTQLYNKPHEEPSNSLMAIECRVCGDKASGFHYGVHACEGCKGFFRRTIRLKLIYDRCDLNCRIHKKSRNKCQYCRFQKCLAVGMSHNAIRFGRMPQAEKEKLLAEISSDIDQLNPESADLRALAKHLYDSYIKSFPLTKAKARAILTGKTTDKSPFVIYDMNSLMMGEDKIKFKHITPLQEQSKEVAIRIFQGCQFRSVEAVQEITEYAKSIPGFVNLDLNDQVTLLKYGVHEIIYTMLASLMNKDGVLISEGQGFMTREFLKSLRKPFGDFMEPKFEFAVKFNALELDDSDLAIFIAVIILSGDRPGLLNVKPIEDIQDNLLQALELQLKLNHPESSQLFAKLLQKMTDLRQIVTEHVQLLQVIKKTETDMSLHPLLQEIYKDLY
As to the kind of experiment: Activity against PPAR gamma in human by FRET assay.

In data set [3] the test system is Mus musculus. In words: Increase in serum HDL in male hApoA1 mice administered at 10 mg/kg, po. In kind it is functional. Summed up:
(§1)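 Male hApoA1 transgenic mice, n = 16 per group, had ad lib water and chow. They were dosed by oral gavage once daily for eight days in 0.5% methylcellulose vehicle, with vehicle controls. Serum lipid changes are compared with vehicle.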

Data set [4] can be described thus: AUC in male hApoA1 transgenic mice administered at 3 mg/kg, po. The arrangement: dose 3 mg/kg, route oral. The following applies: mouse, plasma. It counts as ADME, organism-based.
Data set [5] in a line: Cmax in male db/db mice administered at 3 mg/kg, po. In kind it is ADME, organism-based. The arrangement: dose 3 mg/kg, route oral. The settings on record: mouse, in vivo.
Data set [6] deals with Mus musculus. In words: Decrease in blood glucose level in male db/db mice administered at 10 mg/kg, po. In kind it is functional. The arrangement: scale not given: the % may be the effect or the level left. In outline: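 Given by oral gavage once daily for 14 days in 0.5% methylcellulose vehicle, with vehicle-dosed controls. After the last dose the mice were euthanized and blood was collected for glucose measurement. The decrease is expressed relative to vehicle.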

Data set [7] relates to Mus musculus. In words: Increase in serum HDL in male hApoA1 mice administered at 30 mg/kg, po. In kind it is functional. Summed up: as §1
Data set [8] can be described thus: AUC in male db/db mice administered at 3 mg/kg, po. It counts as ADME, organism-based. The arrangement: dose 3 mg/kg, route oral. The settings on record: mouse, plasma.
In data set [9] the test system is Mus musculus. As to the kind of experiment: Decrease in serum triglyceride level in male hApoA1 mice administered at 30 mg/kg. In kind it is functional. The arrangement: scale not given: the % may be the effect or the level left. Summed up: as §1
Data set [10] relates to Mus musculus. In words: Decrease in serum triglyceride level in male hApoA1 mice administered at 10 mg/kg. In kind it is functional. Also noted: scale not given: the % may be the effect or the level left. Summed up:
as §1

Data set [11] can be described thus: Cmax in male hApoA1 transgenic mice administered at 3 mg/kg, po. In kind it is ADME, organism-based. The arrangement: dose 3 mg/kg, route oral. The following applies: mouse, in vivo.

On to `CCC(C(=O)O)C1CCc2cc(OCCc3c(C)noc3C)ccc21` (configuration not stated), for which the pEC50 in data set [1] and in [2] was under 5.00 each time.

As to `Cc1oc(-c2ccccc2)nc1CCOc1ccc2c(c1)CCC2C(CC(F)(F)F)C(=O)O` (configuration not stated), the pEC50 – broadly, the negative decadic logarithm of the EC50, by convention in mol/L – was 5.24 in data set [1] and 6.75 in data set [2].

As to `CCC(C(=O)O)C1CCc2cc(OCc3cc(-c4ccccc4)on3)ccc21` (configuration not stated), the pEC50 in data set [1] is 6.17; in data set [2], under 5.00.

Regarding `CC[C@H](C(=O)O)[C@@H]1CCc2cc(OCCc3nc(-c4ccc(C)cc4)oc3C)ccc21`, the Activity in the data set on Mus musculus [3] worked out at 15%; with Mus musculus [6], 45%; with Mus musculus [7], 30%; in the data set on Mus musculus [9], 60%; in the data set on Mus musculus [10], 45%. For the same compound, the pEC50 was 7.11 in data set [1] and 7.52 in data set [2]. Besides, the AUC (commonly concentration integrated over time) worked out at 8060 ng·h/mL in data set [4] and 11600 ng·h/mL in data set [8]. Also, the Cmax (as a rule, the peak of the concentration-time curve) in data set [5] was determined as 2980 ng/mL; in data set [11], 2550 ng/mL.

As for `Cc1oc(-c2ccccc2)nc1CCOc1ccc2c(c1)CCC2C(C(=O)O)C(=O)O` (configuration not stated), the values for the pEC50 in [1] and in [2] were under 5.00 and 5.73, respectively.

With `CCC(C(=O)O)C1CCc2cc(OCc3nc(-c4ccccc4)oc3C)ccc21` (configuration not stated), the pEC50 was 5.91 in [1] and 6.20 in [2].

Turning to `CCCC(C(=O)O)C1CCc2cc(OCCc3nc(-c4ccccc4)oc3C)ccc21` (configuration not stated), the results for the pEC50 in [1] and in [2] were 5.41 and 7.28, respectively.

`Cc1oc(-c2ccccc2)nc1CCOc1ccc2c(c1)CCC2C(C)(C)C(=O)O` (configuration not stated): the pEC50 is 5.22 in data set [1] and 5.25 in [2].

`CCC(C(=O)O)C1CCc2cc(OCCCc3nc(-c4ccccc4)oc3C(F)(F)F)ccc21` (configuration not stated): the results for the pEC50 in data set [1] and in [2] were 6.63 and under 5.00, respectively.

For the compound `CCC(C(=O)O)C1CCc2cc(OCCn3nc(-c4ccccc4)cc3C)ccc21` (configuration not stated), the pEC50 was 6.63 in data set [1] and 6.71 in data set [2].

As for `CCC(C(=O)O)C1CCc2cc(OCCc3nc(-c4ccccc4)oc3-c3ccccc3)ccc21` (configuration not stated), the pEC50 in [1] was under 5.00; in data set [2] it was 6.21.

On to `CCC(C(=O)O)C1CCc2cc(OCCn3ncc4ccccc4c3=O)ccc21` (configuration not stated), for which the pEC50 in [1] and in [2] was under 5.00 each time.

Take `CCC(C(=O)O)C1CCc2cc(OCCc3coc(-c4ccccc4)n3)ccc21` (configuration not stated): the pEC50 was 6.42 in data set [1] and 6.51 in data set [2].

Consider `CCc1oc(-c2ccccc2)nc1CCOc1ccc2c(c1)CCC2C(CC)C(=O)O` (configuration not stated), for which the pEC50 is 6.45 in data set [1] and 7.34 in data set [2].

Take `CCC(C(=O)O)C1CCc2cc(OCCc3noc(-c4ccccc4)n3)ccc21` (configuration not stated): the pEC50 in [1] was 5.98; in data set [2], under 5.00.

For the compound `CCC(C(=O)O)C1CCc2cc(OCCn3nc(-c4ccccc4)c4ccccc4c3=O)ccc21` (configuration not stated), the pEC50 in data set [1] and in data set [2] was under 5.00 in each case.

In the case of `COC(C(=O)O)C1CCc2cc(OCCc3nc(-c4ccccc4)oc3C)ccc21` (configuration not stated), the pEC50 in [1] is 6.17; in [2], 7.35.

Take `CCC(C(=O)O)C1CCc2cc(OCCNC(=O)c3ccccc3)ccc21` (configuration not stated): the pEC50 in [1] and in data set [2] was under 5.00 throughout.

Take `CCC(C(=O)O)C1CCc2cc(OCCc3nc(-c4ccccc4)oc3C(C)C)ccc21` (configuration not stated): the pEC50 in data set [1] is under 5.00; in [2] it was 6.46.

Take `CCC(C(=O)O)C1CCc2cc(OCCc3c(-c4ccccc4)noc3C)ccc21` (configuration not stated): the pEC50 in data set [1] and in [2] was under 5.00 in each case.

In the case of `Cc1oc(-c2ccccc2)nc1CCOc1ccc2c(c1)CCC2C(C(=O)O)c1ccccc1` (configuration not stated), the negative-log EC50 (pEC50) in [1] is 5.14; in [2] it was 5.02.

With `CCOC(=O)C(C(=O)O)C1CCc2cc(OCCc3nc(-c4ccccc4)oc3C)ccc21` (configuration not stated), the pEC50 is 6.51 in data set [1] and 7.17 in data set [2].

For the compound `Cc1oc(-c2ccccc2)nc1CCOc1ccc2c(c1)CCC2C(C(=O)O)C1CC1` (configuration not stated), the pEC50 in [1] is 6.10; in data set [2] it was 6.80.

On to `CCC(C(=O)O)C1CCc2cc(OCCc3nc(-c4ccccc4)sc3C)ccc21` (configuration not stated), for which the negative-log EC50 (pEC50) is 6.01 in data set [1] and 7.07 in data set [2].

With `CCC(C(=O)O)C1CCc2cc(OCc3ccc(-c4nc(-c5ccccc5)oc4C)cc3)ccc21` (configuration not stated), the pEC50 in [1] and in data set [2] was under 5.00 each time.

Consider `CCC(C(=O)O)C1CCc2cc(OCc3nc(-c4ccccc4)oc3C(F)(F)F)ccc21` (configuration not stated), for which the negative-log EC50 (pEC50) in data set [1] was 6.00; in data set [2] it was under 5.00.

Take `Cc1oc(-c2ccccc2)nc1CCOc1ccc2c(c1)CCC2C(CCCc1ccccc1)C(=O)O` (configuration not stated): the pEC50 in data set [1] is under 5.00; in data set [2] it was 5.50.

As for `CCC(C(=O)O)C1CCc2cc(OCCc3nc(-c4ccccc4)oc3C)ccc21` (configuration not stated), the pEC50 in [1] was 6.85; in data set [2], 7.38.

As for `CCC(C(=O)O)C1CCc2cc(OCCNC(=O)Nc3ccc(C)cc3)ccc21` (configuration not stated), the pEC50 in data set [1] and in data set [2] was under 5.00 each time.

For the compound `CCOC(C(=O)O)C1CCc2cc(OCCc3nc(-c4ccccc4)oc3C)ccc21` (configuration not stated), the results for the pEC50 in [1] and in data set [2] were 6.30 and 7.92, respectively.

As to `CCC(C(=O)O)C1CCc2cc(OCCc3nc(-c4ccc(F)cc4)oc3C)ccc21` (stereo in doubt), the pEC50 was 7.43 in data set [1] and 6.81 in data set [2].

As to `CCC(C(=O)O)C1CCc2cc(OCCc3nc(-c4ccc(Cl)c(Cl)c4)oc3C)ccc21` (stereo in doubt), the values for the pEC50 in data set [1] and in data set [2] were 7.54 and 6.88, respectively.

Take `CCC(C(=O)O)C1CCc2cc(OCCc3nc(-c4ccc(F)cc4)oc3C)ccc21` (stereo in doubt; 54): the results for the pEC50 in [1] and in data set [2] were 6.86 and 7.23, respectively.

Consider `CCC(C(=O)O)C1CCc2cc(OCCc3nc(-c4ccc(Cl)c(Cl)c4)oc3C)ccc21` (stereo in doubt; 66), for which the pEC50 in data set [1] was 7.04; in data set [2] it was 7.03.
